Experimental data from different studies.
Converted amounts (≈) assume the structure as drawn.

SMILES	tested on	assay	test system	conditions	measurement	result
C[C@H]1CN(C)CCCN1c1nccc(-c2noc([C@@]3(C)CCCc4sc(N)c(C#N)c43)n2)n1	BaF3	cell growth or viability	–	72 h	EC50	410 nM
CNC(=S)NN=Cc1ccc([N+](=O)[O-])cc1	Leishmania tropica	parasite growth	J774.A1	72 h, intracellular, amastigote	IC50	258 µM
Cc1nc(NC(=O)N2CCC[C@H]2C(N)=O)sc1-c1ccnc(C(C)(C)C(F)(F)F)c1	CAL-51	cell growth or viability, ATP luminescence	–	5 days	EC50	26000 nM
C[C@H]1CNCCCN1c1nccc(-c2noc3c2CCC[C@@]32CCCc3sc(N)c(C#N)c32)n1	BaF3	cell growth or viability	–	72 h	EC50	188 nM
C[C@H](Nc1ccc2c(c1)OCCn1cc(N3C(=O)OC[C@H]3C(F)F)nc1-2)C(N)=O	CAL-51	cell growth or viability, ATP luminescence	–	5 days	EC50	1260 nM
CCOC(=O)C1=C(CN2CCC[C@@H]2C(=O)Nc2cccc(B(O)O)c2)NC(c2nccs2)=N[C@H]1c1ccc(F)cc1Br	Hepatitis B virus	viral replication, inhibitor, qPCR	HepDES19	72 h	EC50	120 nM
O=C1C(=Nc2ccccc2I)c2ccccc2N1Cc1ccc([N+](=O)[O-])cc1	L02	cell growth or viability, MTT	–	48 h	IC50	56.3 µM
CCOC(=O)C1=C(CN2CCC(C(=O)Nc3ccc(B4OC(C)(C)C(C)(C)O4)cc3)C2)NC(c2nccs2)=NC1c1ccc(F)cc1Br (stereo not drawn)	Hepatitis B virus	viral replication, inhibitor, qPCR	HepDES19	72 h	EC50	770 nM
C[C@H]1CNCCCN1c1nccc(-c2noc([C@@]3(C)CCCc4sc(N)c(C#N)c43)n2)n1	BaF3	cell growth or viability	–	72 h	EC50	959 nM
CCOC(=O)C1=C(CN2CCC[C@@H]2C(=O)Nc2ccc(B(O)O)cc2)NC(c2nccs2)=N[C@H]1c1ccc(F)cc1Br	Hepatitis B virus	viral replication, inhibitor, qPCR	HepDES19	72 h	EC50	70 nM
O=C1C(=Nc2ccc(Cl)cc2Br)c2ccccc2N1Cc1ccc([N+](=O)[O-])cc1	L02	cell growth or viability, MTT	–	48 h	IC50	20.4 µM
Nc1nn2c(-c3ccco3)cc(-c3ccc(OCc4ccccc4)cc3)nc2c1N=Nc1ccc(F)cc1	Saccharomyces cerevisiae	microbial growth, broth dilution	ATCC9763	–	MIC	31.3 µg/mL (≈ 62 µM)
CC(C)c1cccc(C(C)C)c1N=C1C(=O)N(Cc2ccc(Br)cc2)c2ccccc21	L02	cell growth or viability, MTT	–	48 h	IC50	> 100 µM
Nc1ccn([C@@H]2CS[C@H](CO)O2)c(=O)n1	Hepatitis B virus	viral replication, inhibitor, qPCR	HepDES19	72 h	EC50	400 nM
COc1ccc(C=NNC(=S)Nc2cccnc2)cc1	Leishmania tropica	parasite growth	J774.A1	72 h, intracellular, amastigote	IC50	350 µM
Cc1cccc(N=C2C(=O)Nc3ccccc32)c1	L02	cell growth or viability, MTT	–	48 h	IC50	> 100 µM
CNC(=S)NN=Cc1ccc(O)c(OC)c1	Leishmania tropica	parasite growth	J774.A1	72 h, intracellular, amastigote	IC50	248 µM
O=C1C(=Nc2ccccc2Br)c2ccccc2N1Cc1ccccc1	L02	cell growth or viability, MTT	–	48 h	IC50	66.2 µM
